Compound activity deposited in PubChem BioAssay by several laboratories.
Most compounds without a hit are left out; they make up all but 6.4% or so of the library.
Lung fibro prol: antiproliferative effect on LL 47 fibroblasts – human, LL 47 cells, CellTiter-Glo luminescence, primary screen; LL 47 human lung fibroblast viability, ATP luminescence; hits give low values; viability, % at 10 µM; 85,000 tested, 1.1% active; AID 719, 2007;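 active means viability at or below 50% in the single dose screen; inactive means viability above 50%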;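 further: compound exposure lasted 72 h before the ATP readout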
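Test system: LL 47 human lung fibroblasts / Quantity: 1,150 cells in each well / Medium: IMEM growth medium with 15% fetal bovine serum / Incubation: 72 h compound exposure at 37 °C after overnight plating / Detection: CellTiter-Glo luminescence measuring cellular ATP / Read-out: % viability versus median cells-only luminescence / Benchmarks: cell-only wells, no compound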
Ecoli tolC: growth inhibitors of E. coli tolC mutant, primary screen, strain BW25113 ΔtolC::kan, 384-well; OD615; growth inhibition, % at 10 µM (by protocol); 65,000 tested, 2.2% active;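 active means growth inhibition at or above a cutoff equal to the mean over every tested compound plus 3 SD, cut at about 60% in these data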;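 further: growth measured after 20 h incubation at 37 °C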
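Test system – E. coli BW25113 ΔtolC::kan, tolC deletion mutant strain · Detection – OD at 615 nm · Buffer or medium – LB with kanamycin 50 µg/mL · Times – 20 h compound exposure of bacteria at 37 °C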
HUVEC prolif 384: inhibitors of HUVEC proliferation, primary screen, cell-based, 384-well. AID 648, 2007. viability, % at 10 µM (by protocol). 86,000 tested, 1.1% active. CellTiter-Glo luminescence, 72 h; hits give low values;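 active means viability at or below 30%; inactive means viability above 30%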
E coli WT exp: growth inhibitors of wild-type E. coli, primary screen, strain BW25113, expanded library, OD600. growth inhibition, % at 100 µM. OD600 absorbance. AID 710, 2007. 98,000 tested, 0.15% active;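 active means growth inhibition above about 50% at one test dose, limit read from the data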;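 further: growth measured after 20 h incubation at 37 °C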
H69AR inhibit: proliferation blockers of H69AR lung cancer cells, primary screen, cell-based, human, 86K library. H69AR lung tumor viability, ATP luminescence, 72 h; hits give low values. viability, % at 10 µM. 85,000 tested, 6% active;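 active means viability at or below 40%; inactive means viability above 40%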;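 further: multidrug resistant small cell line overexpressing MRP-1 efflux transporter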
Jurkat viability: cytotoxicity toward Jurkat T cells, primary screen, cytotoxicity control, cell-based, Jurkat E6.1, 60K MLSMR library | inhibition, % at 4 µM | 56,000 tested, 1.2% active | AID 463, 2006 | Jurkat E6.1 viability, ATP luminescence, 48 h;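 active means inhibition above the mean inhibition of all tested compounds plus 3 SD, cut at about 28% in these data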
Hits are given with their value; 0 = inactive; - = not tested or not shown.

SMILES	Lung fibro prol	Ecoli tolC	HUVEC prolif 384	E coli WT exp	H69AR inhibit	Jurkat viability
Cc1ccc(SCC(=O)N(Cc2nc(-c3ccccc3)no2)C(C)C)cc1	0	73.5	0	0	0	0
Cc1sccc1C1C(C#N)=C(N)SC(N)=C1C#N	0	0	0	0	0	-
CC(=O)/C=C/c1ccc2ccccc2n1	7.4	-	29.7	0	0.8	-
CCCOC(=O)C(C)n1cnc2sc(C)c(C)c2c1=O (stereo not drawn)	-	-	-	0	-	-
COc1ccc(F)cc1S(=O)(=O)NC1CCCC1	0	-	0	0	0	-
CCCCOC(=O)CSc1nc(N)c(C#N)c(-c2ccc(OCC)cc2)c1C#N	0	0	0	0	0	0
Cc1ccc(S(=O)(=O)N2CCN(S(=O)(=O)c3ccc(C)cc3)C2c2ccccc2)cc1	0	-	0	0	0	-
COC(=O)c1cn(NC(=O)C2CCC(C(C)(C)C)CC2)c(=O)c2ccccc12 (stereo not drawn)	-	-	-	0	-	-
Cc1c(Br)cc(C(=O)NC2CCCCC2)c(C)c1C	0	-	0	0	0	-
Cc1nn(-c2ccccc2)c2sc(-c3n[nH]c(=S)o3)cc12	-	78.2	-	0	-	0
CC(C)N(Cc1nc(-c2ccc(Cl)cc2)no1)C(=O)c1cccs1	0	68.2	0	0	0	0
Cc1[nH]nc(N=CC2=C(O)CC(c3ccco3)CC2=O)c1-c1ccc(Cl)cc1 (stereo not drawn)	0	-	0	0	22	-
CC1CCN(c2c(NCc3ccc(C(=O)N4c5ccccc5CC4C)cc3)c(=O)c2=O)CC1 (stereo not drawn)	0	0	0	0	34	0
COC(=O)COc1ccc(S(=O)(=O)NCCC2=CCCCC2)cc1Cl	0	-	10	0	0	-
CC(=O)c1sc(Nc2nc3ccc(F)cc3s2)nc1C	0	0	0	0	21	0
COc1ccc(CC(=O)Nc2ccc(-c3noc(-c4ccccc4OC)n3)cc2)cc1	0	-	26	0	17	-
O=c1c2cnn(-c3ccccc3)c2ncn1Cc1ccco1	0	-	0	0	0	-
Cc1ccc(-c2nn3c(-c4ccco4)nnc3c3ccccc23)cc1S(=O)(=O)NCC1CCCO1 (stereo not drawn)	0	0	0	0	16	0
Cc1ccc(-c2nnc(Nc3ccccc3)c3ccccc23)cc1S(=O)(=O)NCC1CCCO1 (stereo not drawn)	-	-	-	0	-	-
CCCCOC(=O)CSC1=C(C#N)C(c2ccc3c(c2)OCO3)CC(=O)N1 (stereo not drawn)	0	0	0	0	0	-
CCOC(=O)c1sc(C)c2c1NC(c1ccc(Cl)cc1)NC2=O (stereo not drawn)	-	-	-	0	-	-
Cc1cc(C(=O)OCc2nc3ccccc3s2)c(C)o1	0	100	0	0	0	0
C=CCOc1c(Br)cc(CNc2ccc(NC(=O)C(C)C)c(OC)c2)cc1OC	-	-	-	0	-	-
CC(C(=O)NCc1ccc2c(c1)OCO2)N1c2cccc3cccc(c23)S1(=O)=O (stereo not drawn)	0	0	0	0	0	0
O=c1c2c3nc4ccccc4nc3n(/N=C/c3ccco3)c2ncn1CCC1=CCCCC1	0	0	29	-	0	0
SMILES	Lung fibro prol	Ecoli tolC	HUVEC prolif 384	E coli WT exp	H69AR inhibit	Jurkat viability
Cc1noc(C)c1C(=O)Nc1sc(C)c(-c2ccccc2)c1C#N	0	97	0	0	32	0
COc1ccc(/C=N/n2c(SC)nnc2-c2ccccc2)cc1C	0	87	0	0	26	0
O=C(c1nn(Cc2ccccc2)c(=O)c2ccccc12)N1CCN(C/C=C/c2ccccc2)CC1	0	-	0	0	31	-
Cc1ccc(N=CC2=C(O)CC(c3ccco3)CC2=O)cc1 (stereo not drawn)	0	-	0	0	0	-
Cc1onc(-c2ccccc2)c1C(=O)N1CCN(C/C=C/c2ccccc2)CC1	0	0	0	0	0	0
Cc1cc(C(=O)Nc2nc3ccc(S(C)(=O)=O)cc3s2)c(C)o1	46	0	0	0	0	0
C=CCn1c(Cc2cccs2)nnc1SCC(=O)NCc1ccco1	0	-	0	0	0	-
Cc1nn(-c2ccc(F)cc2)c(Cl)c1/C=C(\CC(=O)O)c1nc2ccccc2s1	0	-	0	0	0	-
CCN1CCN(C(=O)c2cn(CCOC)c(=O)c3c2c2ccccc2n3C)CC1	-	0	0	0	0	0
O=C(CSc1nnc(-c2ccncc2)o1)Oc1ccccc1	0	0	0	0	0	0
CC(C)c1ccc(N(CC(=O)NCCSC(C)(C)C)S(C)(=O)=O)cc1	0	-	0	0	0	-
CCOc1ccc(CNC(=O)C(CC)n2nc(C)n3c(cc4occc43)c2=O)cc1OC (stereo not drawn)	-	0	-	0	-	0
Cc1sc2nc3c4ccccc4c(NCc4ccco4)nn3c(=O)c2c1C	0	0	0	0	34.0	0
COc1ccc(N/N=C(/N=Nc2nc(C)cc(=O)[nH]2)c2ccccc2)cc1	16	-	21	0	27	-
CCCC(=O)N1CCN(c2ccc(NC(=O)c3cc4ccccc4o3)cc2Cl)CC1	16	0	2.1	0	13	0
Cc1ccccc1OCc1nc(-c2ccc(NC(=O)c3ccc4c(c3)OCO4)cc2)no1	30	0	0	0	16	0
CCC(=O)NC(c1ccccc1OC)c1ccc2cccnc2c1O (stereo not drawn)	11	-	4.1	-	1.8	-
CC(=O)Nc1ccc(C(=O)OCC(=O)N(Cc2ccccc2)C(C)(C)C)cc1	-	-	-	0	-	-
Cc1ccc(C(=O)Nc2ccc(Cl)cn2)cc1	0	0	0	0	24	76
Cc1nnc(C)n1/N=C/c1cc(Br)cc(Br)c1O	0	0	0	51.0	0	-
Cc1cc(C(=O)NCc2ccc(C(=O)O)o2)c(C)o1	-	-	-	0	-	-
O=S1(=O)N=C(Oc2ccccc2)c2ccccc21	0	0	0	0	0	0
CC(C)c1ccc(N(CC(=O)Nc2ccc(S(=O)(=O)N3CCOCC3)cc2)S(C)(=O)=O)cc1	0	-	0	0	30.2	-
O=C(CSc1nc2cc3ccccc3cc2[nH]1)Nc1ccc(F)cc1	0	-	0	0	0	-
O=C(Nc1ccc(Cl)cc1)N1CCN(c2ccc3nnc(-c4ccc(F)cc4)n3n2)CC1	-	0	-	0	-	0
CC(=O)Nc1cccc(NC(=O)c2oc3ccccc3c2C)c1	0	67	0	0	0	0
COC(=O)c1nn(-c2ccc(Cl)cc2)c(=O)cc1Sc1ccccn1	-	-	-	0	-	-
Cc1c(C(=O)NCCC2=CCCCC2)oc2ccc(S(=O)(=O)N3CCOCC3)cc12	0	0	0	0	10	-
CCSc1ccccc1C(=O)N1CCCC1	0	-	0	0	0	-
COC(=O)c1cc(COc2ccc3c(c2)oc(=O)c2ccccc23)c(C)o1	0	-	25	0	20	-
